Assay results published in PMC3286645 (Carbohydrate Research, 2011).
Read-outs that look alike come from different tables or passages of the source.

Key:
Jurkat cells [1] = assay: MTS cell viability assay in Jurkat cells; assay type: cell-based
Hs27 cells = assay: MTS cell viability assay in Hs27 cells; assay type: cell-based
[2] = Solubility of stock solutions in DMSO and in cell culture medium; assay type: physicochemical; details: 100 mM stock solution in dimethyl sulfoxide
Outline: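 Test compounds and the octylthioglucoside reference were each made up as 100 mM stocks in DMSO. Solubility was judged by eye. An aliquot of each stock was added to cell culture medium, vortexed for 5 sec, centrifuged at 1,400 rpm for 1 min, and checked for precipitate. Stocks that precipitated were diluted further before cytotoxicity testing.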

HaCaT cells = assay: MTS cell viability assay in HaCaT cells; assay type: cell-based, human
[3] = Thermogravimetric analysis; assay type: physicochemical; details: TGA; for Temperature of solvent loss: 10 °C/min under nitrogen; for Number of water molecules: from weight loss; for Percent weight loss: solvent loss
Outline: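 Instrument calibrated with indium and aluminum. 2.5 mg to 4.5 mg of each test compound in an alumina crucible, heated from 25 °C to 200 °C at 10 °C/min under nitrogen flowing at 2 mL/min; weight loss recorded against temperature.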

[4] = Differential scanning calorimetry; assay type: physicochemical; details: DSC; for Mp (transition from solid crystalline phase to liquid crystalline phase): first phase transition; for Cp (clearing point): liquid crystalline phase to liquid melt phase
Outline: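 Dry test compounds kept under vacuum against moisture uptake; 1.0 to 1.5 mg weighed into Tzero aluminum pans sealed with hermetic lids, empty sealed pan as reference. Instrument calibrated with indium for temperature and enthalpy. Scanned 20°C to 250°C at 2.5°C/min; phase transitions taken from the thermograms.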

[5] = cited from earlier work
Jurkat cells [6] = assay: Apoptosis assay; assay type: cell-based
[7] = Jurkat cells, MTS assay, 20 h exposure
[8] = Hs27 cells, MTS assay, 20 h exposure
[9] = HaCaT cells, MTS assay, 20 h exposure

| Structure (SMILES) | toxicity (cell viability) in words (Jurkat cells [1]; [7]) | toxicity (cell viability) in words (Hs27 cells; [8]) | Decomposition Temperature [3] [°C] | Temperature of solvent loss [3] [°C] | Number of water molecules [3] | Percent weight loss [3] [%] | other results |
| --- | --- | --- | --- | --- | --- | --- | --- |
| CCCCCCCCS[C@@H]1O[C@H](CO)[C@@H](O)[C@H](O)[C@H]1O [OTG, octylthioglucoside, reference compound] | moderate toxicity | moderate toxicity |  |  |  |  | solubility in DMSO [2]: readily soluble |
| CCCCCCCCCCO[C@@H]1OC[C@@H](O)[C@H](O)[C@H]1O [Compound 9c, Decyl β-D-xylopyranoside] | moderate toxicity | moderate toxicity | 277.2 ± 11.5 | 96.63 ± 0.44 | 0.5 | 2.69±0.07 | toxicity (cell viability) in words (HaCaT cells; [9]): moderate toxicity |
| CCCCCCO[C@@H]1OC[C@@H](O)[C@H](O)[C@H]1O [Compound 9a, Hexyl β-D-xylopyranoside] |  |  | 262.8 ± 4.34 | 81.74 ± 0.41 | 0.4 | 2.50±0.66 |  |
| CCCCCCCCCCCCCCO[C@@H]1OC[C@@H](O)[C@H](O)[C@H]1O [Compound 9e, Tetradecyl β-D-xylopyranoside] |  |  | 294.8 ± 7.15 | 100.1 ± 2.93 | 0.5 | 1.87±1.08 |  |
| CCCCCCCCO[C@@H]1OC[C@@H](O)[C@H](O)[C@H]1O [Compound 9b, Octyl β-D-xylopyranoside] | moderate toxicity | moderate toxicity | 267.1 ± 9.15 | 85.32 ± 0.55 | 0.5 | 2.35±0.91 | toxicity (cell viability) in words (HaCaT cells; [9]): moderate toxicity; Mp (transition from solid crystalline phase to liquid crystalline phase) [4]: 72.5 °C; Cp (clearing point) [4]: 99.4 °C; Cp (clearing point) ([5]; reported previously ref 23): 96.9 °C; Mp (transition from solid crystalline phase to liquid crystalline phase) ([5]; reported previously ref 23): 64.5 °C; Cp (clearing point) ([5]; reported previously ref 24): 103.3 °C; Mp (transition from solid crystalline phase to liquid crystalline phase) ([5]; reported previously ref 24): 67.5 °C |
| CCCCCCCCCCCCO[C@@H]1OC[C@@H](O)[C@H](O)[C@H]1O [Compound 9d, Dodecyl β-D-xylopyranoside] |  |  | 290.4 ± 10.5 | 86.35 ± 0.98 | 0.3 | 1.56±0.09 |  |
| CCCCCCCCCCCCCCCCO[C@@H]1OC[C@@H](O)[C@H](O)[C@H]1O [Compound 9f, Hexadecyl β-D-xylopyranoside] |  |  |  | 103.4 ± 1.95 | 0.3 | 1.24±0.49 |  |
| O[C@@H]1[C@@H](O)[C@H](OCCC(F)(F)C(F)(F)C(F)(F)C(F)(F)C(F)(F)C(F)(F)F)OC[C@H]1O [Compound 9g, 3,3,4,4,5,5,6,6,7,7,8,8,8-Tridecafluorooctyl β-D-xylopyranoside] |  |  |  | 50.57 ± 1.64 | 0.9 | 2.64±0.83 | toxicity (cell viability) in words (HaCaT cells): moderate toxicity; toxicity (cell viability) in words (Jurkat cells [1]): moderate toxicity; toxicity (cell viability) in words (Hs27 cells): moderate toxicity; mode of cell death (Jurkat cells [6]): apoptosis and not necrosis; Mp (transition from solid crystalline phase to liquid crystalline phase) [4]: 105.1 °C; Cp (clearing point) [4]: 147.0 °C |
